ChEMBL document CHEMBL2396592, “Discovery of Dap-3 polymyxin analogues for the treatment of multidrug-resistant Gram-negative nosocomial infections” (J Med Chem, 2013)
Converted amounts (≈) assume the structure as drawn. *1 amine or outer side, *2 acyl side, *3 side chain or, on linkers, in order; H or OH if unused. Where a SMILES comes first, the peptide text is derived from it. Bridges are numbered along the chain shown (N, C = ends). [ ]: non-standard residue; d: D form. The star is where a group is joined. Isonicotinoyl(2-Ph) = O=C(c1ccnc(-c2ccccc2)c1)*; X18 = c1ccc(-c2cccc(N*)c2)cc1; Dab = NCC[C@H](N)C(=O)O; Dap = NC[C@H](N)C(=O)O; CO = O=C([*:1])[*:2]

Legend:
Acinetobacter baumannii [1] = test: Bactericidal activity against polymyxin-resistant Acinetobacter baumannii clinical isolate 1649; format: functional
Pseudomonas aeruginosa [2] = test: Antibacterial activity against polymyxin-sensitive Pseudomonas aeruginosa 1401 assessed as growth inhibition by broth microdilution method; format: functional
Procedure, shortened: (§1)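 CLSI broth microdilution MIC against P. aeruginosa 1401 (PA01) and 1402 (UC12120), the two strains used in the mouse thigh model.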

Klebsiella pneumoniae = test: Antibacterial activity against polymyxin-sensitive ESBL-positive Klebsiella pneumoniae clinical isolate 3700 assessed as growth inhibition by broth microdilution method; format: functional
Mus musculus = test: fAUC in ICR mouse neutropenic infection model at 12.5 to 75 mg/kg, sc; format: ADME, organism-based; design: dose 12.5-75 mg/kg, route subcutaneous; conditions: in vivo
Procedure, shortened: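 Infected neutropenic female ICR mice (~25 g; cyclophosphamide 150 and 100 mg/kg IP at 4 and 1 days before inoculation) received single SC doses of 12.5–75 mg/kg. Six mice per time point were sampled by cardiac puncture at eight times over 12 h, and plasma was assayed by LC-MS.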

Rattus norvegicus [3] = test: fAUC in Wistar Han rat at 8 mg/kg, iv bid administered as bolus dose for 7 days measured at 1 to 7 days; format: ADME, organism-based; design: dose 8 mg/kg, route intravenous; conditions: in vivo
[4] = Cytotoxicity against human RPTEC after 24 hrs by LDH assay; format: cell-based; conditions: RPTEC cells, read-out: TC50
Procedure, shortened: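 Primary human renal proximal tubule epithelial cells in REGM (EGF, hydrocortisone, epinephrine, insulin, T3, transferrin, gentamycin/amphotericin-B, FBS). After 72 h of growth at 37 °C, 5% CO2, cells were exposed for 24 h to aqueous compound at 100, 67, 44, 30, 20 and 13 μM. LDH release into the supernatant was measured by kit and TC50 (μM) derived, with PMB and PMBN as controls.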

Rattus norvegicus [5] = test: fAUC in Wistar Han rat at 4 mg/kg, iv bid administered as bolus dose for 7 days measured at 1 to 7 days; format: ADME, organism-based; design: dose 4 mg/kg, route intravenous; conditions: in vivo
[6] = Fraction unbound in Wistar Han rat plasma; format: ADME, cell-free
[7] = Ratio of fAUC in ICR mouse neutropenic infection model to MIC for Pseudomonas aeruginosa assessed during measurement of 1 log decrease parameter; format: functional
Canis familiaris [8] = test: fAUC in beagle dog at 5 mg/kg, iv bid administered as bolus dose for 7 days measured at 1 to 7 days; format: ADME, organism-based, Canis lupus familiaris; design: dose 5 mg/kg, route intravenous; conditions: in vivo
Pseudomonas aeruginosa [9] = test: Bactericidal activity against polymyxin-resistant Pseudomonas aeruginosa clinical isolate 1646; format: functional
Procedure, shortened: (§2)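 Test strain PA-1646 is a P. aeruginosa isolate with a mutated PmrAB two-component system. The system is constitutively active, so the modified lipid A moiety is constantly expressed on the cell surface, giving a polymyxin-resistant phenotype.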

[10] = Plasma protein binding in ICR mouse neutropenic infection model; format: ADME, cell-free; conditions: read-out: PPB (converted)
Canis familiaris [11] = test: Nephrotoxicity in beagle dog assessed as incidence of necrotic kidney lesions at 5 to 20 mg/kg, iv bid administered as bolus dose for 7 days measured at 1 to 7 days by microscopic analysis; format: toxicity, organism-based, Canis lupus familiaris; design: route intravenous; conditions: in vivo
Procedure, shortened: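 Male and female Beagle dogs, 5–11 kg, received IV bolus twice daily (≥6 h apart) for 7 days at 0 (0.9% saline), 5, 11 or 20 mg/kg/day. Necropsy was the day after the last dose. Kidney proximal tubules were examined microscopically for degeneration/regeneration and graded in severity. Incidence is given as animals with lesions over animals tested.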

Pseudomonas aeruginosa [12] = test: Antibacterial activity against Pseudomonas aeruginosa 1402 assessed as growth inhibition by broth microdilution method; format: functional; procedure, shortened: as §1
[13] = Ratio of fAUC in ICR mouse neutropenic infection model to MIC for Pseudomonas aeruginosa assessed during measurement of exposure index required for 80%; format: functional
Canis familiaris [14] = test: fAUC in beagle dog at 11 mg/kg, iv bid administered as bolus dose for 7 days measured at 1 to 7 days; format: ADME, organism-based, Canis lupus familiaris; design: dose 11 mg/kg, route intravenous; conditions: in vivo
Escherichia coli = test: Antibacterial activity against polymyxin-sensitive Escherichia coli isolate 1 assessed as growth inhibition by broth microdilution method; format: functional
Canis familiaris [15] = test: Ratio of compound fAUC in beagle dog at 11 mg/kg, iv bid for 7 days to polymyxin B fAUC in beagle dog at 6 mg/kg, iv bid for 7 days; format: ADME, organism-based, Canis lupus familiaris; conditions: in vivo, 168 h
Canis familiaris [16] = test: fAUC in beagle dog at 20 mg/kg, iv bid administered as bolus dose for 7 days measured at 1 to 7 days; format: ADME, organism-based, Canis lupus familiaris; design: dose 20 mg/kg, route intravenous; conditions: in vivo
[17] = Ratio of fAUC in ICR mouse neutropenic infection model to MIC for Pseudomonas aeruginosa assessed during measurement of statis parameter; format: functional
Pseudomonas aeruginosa [18] = test: Antibacterial activity against polymyxin-resistant Pseudomonas aeruginosa clinical isolate 1646 assessed as growth inhibition by broth microdilution method; format: functional; procedure, shortened: as §2
Rattus norvegicus [19] = test: Nephrotoxicity in Wistar Han rat assessed as incidence of necrotic kidney lesions at 4 to 8 mg/kg, iv bid administered as bolus dose for 7 days measured at 1 to 7 days by microscopic analysis; format: toxicity, organism-based; design: route intravenous; conditions: in vivo
Procedure, shortened: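 Male Wistar Han IGS rats, 6–9 weeks old, received IV bolus twice daily (≥6 h apart) for 7 days at 0 (0.9% saline), 4 or 8 mg/kg/day. Necropsy was the day after the last dose. Kidneys were weighed and examined microscopically for proximal tubule epithelial degeneration/regeneration, graded minimal to severe. Incidence is given as animals with lesions over animals tested.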

[20] = Fraction unbound in beagle dog plasma; format: ADME, cell-free, Canis lupus familiaris
Pseudomonas aeruginosa [21] = test: Antibacterial activity against polymyxin-resistant Pseudomonas aeruginosa clinical isolates assessed as growth inhibition by broth microdilution method
Acinetobacter baumannii [22] = test: Antibacterial activity against polymyxin-resistant Acinetobacter baumannii clinical isolate 1649 assessed as growth inhibition by broth microdilution method; format: functional
Acinetobacter baumannii [23] = test: Antibacterial activity against polymyxin-sensitive Acinetobacter baumannii clinical isolate 3167 assessed as growth inhibition by broth microdilution method; format: functional
[24] = Ratio of fAUC in ICR mouse neutropenic infection model to MIC for Pseudomonas aeruginosa assessed during measurement of 50% of maximal efficacy; format: functional

## CC(C)C[C@@H]1NC(=O)[C@@H](Cc2ccccc2)NC(=O)[C@H](CCN)NC(=O)[C@@H](NC(=O)[C@H](CN)NC(=O)[C@@H](NC(=O)[C@H](CCN)NC(=O)c2ccc(=O)n(-c3ccccc3)c2)[C@@H](C)O)CCNC(=O)[C@H]([C@@H](C)O)NC(=O)[C@H](CCN)NC(=O)[C@H](CCN)NC1=O
Acinetobacter baumannii [1]
  MBC: 2 µg/mL (≈ 1.6 µM)
Pseudomonas aeruginosa [2]
  MIC50: 1 µg/mL
  MIC90: 2 µg/mL
Klebsiella pneumoniae
  MIC50: 0.5 µg/mL
  MIC90: 1 µg/mL
Mus musculus
  fAUC: 7200 ng·h/mL
Rattus norvegicus [3]
  fAUC: 29000 ng·h/mL
[4]
  CC50 at 24 h: > 100 µM
Rattus norvegicus [5]
  fAUC: 13000 ng·h/mL
[6]
  fraction unbound: 0.81
[7]
  fAUC/MIC: 109.63
Canis familiaris [8]
  fAUC: 20000 ng·h/mL
Pseudomonas aeruginosa [9]
  MBC: 8 µg/mL (≈ 6.42 µM)
[10]
  fraction unbound: 0.54
Canis familiaris [11]
  Activity: Toxic
Pseudomonas aeruginosa [12]
  MIC: 0.5 µg/mL
[13]
  fAUC/MIC: 157.55
Canis familiaris [14]
  fAUC: 64000 ng·h/mL
Escherichia coli
  MIC50: 1 µg/mL
  MIC90: 2 µg/mL
Canis familiaris [15]
  fAUC ratio: 1.5
Canis familiaris [16]
  fAUC: 114000 ng·h/mL
[17]
  fAUC/MIC: 85.26
Pseudomonas aeruginosa [18]
  MIC: 4 µg/mL
  MIC50: 2 µg/mL
Rattus norvegicus [19]
  Activity: Non-toxic
[20]
  fraction unbound: 0.58
Pseudomonas aeruginosa [21]
  MIC90: 8 µg/mL
Acinetobacter baumannii [22]
  MIC50: 4 µg/mL
  MIC90: 16 µg/mL
Acinetobacter baumannii [23]
  MIC50: 2 µg/mL
  MIC90: 2 µg/mL
[24]
  fAUC/MIC: 87.92

## CC(C)C[C@@H]1NC(=O)[C@@H](Cc2ccccc2)NC(=O)[C@H](CCN)NC(=O)[C@@H](NC(=O)[C@H](CN)NC(=O)[C@@H](NC(=O)[C@H](CCN)NC(=O)c2ccnc(-c3ccccc3)c2)[C@@H](C)O)CCNC(=O)[C@H]([C@@H](C)O)NC(=O)[C@H](CCN)NC(=O)[C@H](CCN)NC1=O ({Isonicotinoyl(2-Ph)}-[Dab]T[Dap][Dab][Dab][dF]L[Dab][Dab]T; lactam 4-C)
Acinetobacter baumannii [1]
  MBC: 1 µg/mL (≈ 0.813 µM)
Pseudomonas aeruginosa [2]
  MIC: 0.25 µg/mL
Klebsiella pneumoniae
  MIC: 0.25 µg/mL
[4]
  CC50 at 24 h: 82 µM
Pseudomonas aeruginosa [9]
  MBC: 4 µg/mL (≈ 3.25 µM)
Escherichia coli
  MIC: 0.125 µg/mL
Pseudomonas aeruginosa [18]
  MIC: 2 µg/mL
Acinetobacter baumannii [22]
  MIC: 1 µg/mL
Acinetobacter baumannii [23]
  MIC: 0.25 µg/mL

## CC(C)C[C@@H]1NC(=O)[C@@H](Cc2ccccc2)NC(=O)[C@H](CCN)NC(=O)[C@@H](NC(=O)[C@H](CN)NC(=O)[C@@H](NC(=O)[C@H](CCN)NC(=O)Nc2cccc(-c3ccccc3)c2)[C@@H](C)O)CCNC(=O)[C@H]([C@@H](C)O)NC(=O)[C@H](CCN)NC(=O)[C@H](CCN)NC1=O ({X18-CO}-[Dab]T[Dap][Dab][Dab][dF]L[Dab][Dab]T; lactam 4-C)
Acinetobacter baumannii [1]
  MBC: 4 µg/mL (≈ 3.21 µM)
Pseudomonas aeruginosa [2]
  MIC: 0.5 µg/mL
Klebsiella pneumoniae
  MIC: 0.25 µg/mL
[4]
  CC50 at 24 h: 15 µM
Pseudomonas aeruginosa [9]
  MBC: 1 µg/mL (≈ 0.804 µM)
Escherichia coli
  MIC: 0.25 µg/mL
Pseudomonas aeruginosa [18]
  MIC: 1 µg/mL
Acinetobacter baumannii [22]
  MIC: 4 µg/mL
Acinetobacter baumannii [23]
  MIC: 0.25 µg/mL

## CC(C)C[C@@H]1NC(=O)[C@@H](Cc2ccccc2)NC(=O)[C@H](CCN)NC(=O)[C@@H](NC(=O)[C@H](CCN)NC(=O)[C@@H](N)[C@@H](C)O)CCNC(=O)[C@H]([C@@H](C)O)NC(=O)[C@H](CCN)NC(=O)[C@H](CCN)NC1=O [POLYMYXIN B NONAPEPTIDE] (H-T[Dab][Dab][Dab][dF]L[Dab][Dab]T; lactam 3-C)
Acinetobacter baumannii [1]
  MBC: > 64 µg/mL
Pseudomonas aeruginosa [2]
  MIC: > 64 µg/mL
Klebsiella pneumoniae
  MIC: > 64 µg/mL
[4]
  CC50 at 24 h: > 100 µM
Pseudomonas aeruginosa [9]
  MBC: > 64 µg/mL
Escherichia coli
  MIC: > 64 µg/mL
Pseudomonas aeruginosa [18]
  MIC: > 64 µg/mL
Acinetobacter baumannii [22]
  MIC: > 64 µg/mL
Acinetobacter baumannii [23]
  MIC: > 64 µg/mL
